Experiment [1] deals with HeLa. Nature of the experiment: Cytotoxicity against human HeLa cells after 24 hrs by MTT assay. The format is functional, cell-based. In outline: (§1)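 MTT assay in RPMI 1640 with 10% fetal calf serum, 2 mM L-glutamine and […]. Log-phase cells seeded, attached 24 h at 37 °C and 5% CO₂, then treated at 0–100 μM. Compounds dissolved in DMSO (1 mg/mL stock), DMSO below 0.1% in wells. Five wells per concentration, triplicate experiments. Blank-corrected OD taken as % of untreated growth, IC50 = 50% inhibition.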

For the next experiment, the system named is HepG2. Nature of the experiment: Cytotoxicity against human HepG2 cells after 24 hrs by MTT assay. The format is functional, cell-based. A digest of the protocol: as §1
The nature of experiment [2]: Cytotoxicity against human […] cells after 24 hrs by MTT assay. It is filed as functional, cell-based. In outline: as §1
For another experiment, the system named is K562. Nature of the experiment: Cytotoxicity against human K562 cells after 24 hrs by MTT assay. The format is functional, cell-based. In outline: as §1
Experiment [3] has as its system HeLa. Nature of the experiment: Induction of apoptosis in human HeLa cells at 0.375 uM after 24 hrs by FITC/AnnexinV-based flow cytometric analysis (reference value: 0.98%). It is filed as functional. A general note: A flow cytometer gives signals particle by particle.
Experiment [4] concerns HeLa. Nature of the experiment: Induction of apoptosis in human HeLa cells assessed as late apoptotic cells at 0.375 to 3 uM after 24 hrs by FITC/AnnexinV-based flow cytometric analysis (reference value: 0.81%). The format is functional.
For experiment [5], the system named is HeLa. Nature of the experiment: Cell cycle arrest in human HeLa cells assessed as decrease in S phase after 36 hrs by PI-staining based flow cytometric analysis. It is filed as functional. A digest of the protocol:
(§2)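 HeLa cells (1 × 10⁵) exposed 36 h to 0, 0.375, 1.5 or 3 μM; washed twice in ice-cold PBS, harvested and fixed. Then RNase A (0.1 mg/mL, 37 °C, 30 min) and propidium iodide staining (30 min on ice, dark). Flow cytometry gave sub-G1, G1, S and G2 fractions, compared with untreated cultures.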

In experiment [6] the test system is HeLa. Nature of the experiment: Cell cycle arrest in human HeLa cells assessed as accumulation in G1 phase at 0.375 uM after 36 hrs by PI-staining based flow cytometric analysis (reference value: 47.36%). The format is functional. In outline:
as §2

Experiment [7] concerns HeLa. Nature of the experiment: Cell cycle arrest in human HeLa cells assessed as accumulation in subG1 phase after 36 hrs by PI-staining based flow cytometric analysis. It is filed as functional. A digest of the protocol: as §2
The species entered for experiment [8] is Capra hircus. Nature of the experiment: Inhibition of goat tubulin polymerization at 3 uM after 30 mins by transmission electron microscopic analysis. A digest of the protocol:
(§3)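 Microtubule protein from goat brain purified by repeated warm polymerisation and cold depolymerisation cycles with glycerol, ATP and GTP. Tubulin incubated ± compound 30 min at 37 °C in 80 mM PIPES pH 6.9, 1 mM MgCl₂, […], 30% glycerol, 1 mM GTP. Fixed in 0.5% glutaraldehyde, grids stained with uranyl acetate, viewed by TEM at 100 kV.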

The test system of experiment [9] is HeLa. Nature of the experiment: Induction of apoptosis in human HeLa cells assessed as early apoptotic cells at 0.375 to 3 uM after 24 hrs by FITC/AnnexinV-based flow cytometric analysis (reference value: 0.17%). The format is functional.
Experiment [10] relates to HeLa. Nature of the experiment: Induction of apoptosis in human HeLa cells at 3 uM after 24 hrs by FITC/AnnexinV-based flow cytometric analysis (reference value: 0.98%). It is filed as functional.
The subject of experiment [11] is HeLa. Nature of the experiment: Cell cycle arrest in human HeLa cells assessed as accumulation in G1 phase after 36 hrs by PI-staining based flow cytometric analysis. The format is functional. A digest of the protocol: as §2
For experiment [12], the species on record is Capra hircus. Nature of the experiment: Inhibition of goat tubulin polymerization assessed as club shaped cytoskeleton at 3 uM after 30 mins by transmission electron microscopic analysis. A digest of the protocol:
as §3

In experiment [13] the test system is HeLa. Nature of the experiment: Cell cycle arrest in human HeLa cells assessed as accumulation in subG1 phase at 3 uM after 36 hrs by PI-staining based flow cytometric analysis (reference value: 0.2%). The format is functional. In outline: as §2
Experiment [14] relates to HeLa. Nature of the experiment: Cell cycle arrest in human HeLa cells assessed as accumulation in subG1 phase at 1.5 uM after 36 hrs by PI-staining based flow cytometric analysis (reference value: 0.2%). It is filed as functional. In outline:
as §2

The subject of experiment [15] is HeLa. Nature of the experiment: Cell cycle arrest in human HeLa cells assessed as decrease in G2 phase after 36 hrs by PI-staining based flow cytometric analysis. It is filed as functional. A digest of the protocol:
as §2

Experiment [16] deals with HeLa. Nature of the experiment: Cell cycle arrest in human HeLa cells assessed as accumulation in G1 phase at 3 uM after 36 hrs by PI-staining based flow cytometric analysis (reference value: 47.36%). It is filed as functional. In outline:
as §2

Experiment [17] has as its system HeLa. Nature of the experiment: Induction of apoptosis in human HeLa cells at 1.5 uM after 24 hrs by FITC/AnnexinV-based flow cytometric analysis (reference value: 0.98%). It is filed as functional.
Experiment [18] concerns HeLa. Nature of the experiment: Cell cycle arrest in human HeLa cells assessed as accumulation in subG1 phase at 0.375 uM after 36 hrs by PI-staining based flow cytometric analysis (reference value: 0.2%). It is filed as functional. A digest of the protocol: as §2
In experiment [19] the test system is HeLa. Nature of the experiment: Cell cycle arrest in human HeLa cells assessed as accumulation in G1 phase at 1.5 uM after 36 hrs by PI-staining based flow cytometric analysis (reference value: 47.36%). It is filed as functional. In outline:
as §2

The structures appear in SMILES notation. Activity calls are given as the source filed them. No cut-off for these calls is given here.

A word on the IC50: it is the concentration that inhibits the measured activity by half. A low value points to inhibition by little substance.

`COc1ccc(/C=C\c2cc(OC)c(OC)c(OC)c2)cc1NC(=O)[C@H](Cc1ccccc1)NC(=O)OC1CC(C)(C)N([O])C(C)(C)C1`: the IC50 with HeLa [1] (hela) came to 8.37 µM; in the experiment with HepG2 (hepg2), 0.28 µM; in experiment [2], 6.33 µM; in the experiment with K562 (k562), 5.8 µM.

`COc1ccc(/C=C\c2cc(OC)c(OC)c(OC)c2)cc1NC(=O)[C@H](CCSC)NC(=O)OC1CC(C)(C)N([O])C(C)(C)C1`: the IC50 was 1.16 µM in the experiment on HeLa [1] (hela), 2.05 µM in the experiment with HepG2 (hepg2), 1.68 µM in experiment [2] and 4.15 µM in the experiment on K562 (k562).

`COc1ccc(/C=C\c2cc(OC)c(OC)c(OC)c2)cc1NC(=O)C1=CC(C)(C)N([O])C1(C)C`: the 50% inhibitory concentration (IC50) with HeLa [1] (hela) was 42.3 µM; in the experiment on HepG2 (hepg2), 38.8 µM; in [2], > 100 µM; in the experiment with K562 (k562) it was > 100 µM.

With `COc1ccc(/C=C\c2cc(OC)c(OC)c(OC)c2)cc1NC(=O)[C@H](Cc1c[nH]c2ccccc12)NC(=O)OC1CC(C)(C)N([O])C(C)(C)C1`, the IC50 in the experiment with HeLa [1] (hela) is 2.08 µM; in the experiment on HepG2 (hepg2), 2.27 µM; in [2], 3.55 µM; in the experiment on K562 (k562) it was 0.56 µM.

Consider `COc1ccc(/C=C\c2cc(OC)c(OC)c(OC)c2)cc1NC(=O)CNC(=O)OC1CC(C)(C)N([O])C(C)(C)C1`, for which the Activity with HeLa [3] was 43.99%; in the experiment on HeLa [4] it was 13.96%; in the experiment with HeLa [5], “Dose-dependent effect”; with HeLa [6], 32.85%; with HeLa [7], “Dose-dependent effect”; with HeLa [9] it was 52.6%. The Activity in the experiment with HeLa [10] is 66.54%; in the experiment with HeLa [11], “Dose-dependent effect”; in the experiment with HeLa [13], 32.42%; in the experiment on HeLa [14], 16.71%; in the experiment on HeLa [15], “Dose-dependent effect”; in the experiment with HeLa [16], 96.25%. Further, the Activity in the experiment with HeLa [17] worked out at 55.75%; in the experiment on HeLa [18], 1.14%; in the experiment with HeLa [19], 85.82%. The IC50 came out at 0.41 µM in the experiment on HeLa [1] (hela), 0.98 µM in the experiment with HepG2 (hepg2), 0.39 µM in experiment [2] and 1.09 µM in the experiment on K562 (k562). The inhibition entry in the experiment filed under Capra hircus [8] and in the experiment listed under Capra hircus [12] was “Active” throughout.

For `COc1ccc(/C=C\c2cc(OC)c(OC)c(OC)c2)cc1NC(=O)[C@@H]1CCCN1C(=O)OC1CC(C)(C)N([O])C(C)(C)C1`, the IC50 in the experiment with HeLa [1] (hela) worked out at 3.39 µM; in the experiment on HepG2 (hepg2), 4.48 µM; in experiment [2], 4.71 µM; in the experiment on K562 (k562) it was 5.53 µM.

As for `COc1ccc(/C=C\c2cc(OC)c(OC)c(OC)c2)cc1NC(=O)C1CC(C)(C)N([O])C(C)(C)C1`, the IC50 in the experiment on HeLa [1] (hela) was 59.2 µM; with HepG2 (hepg2), 51.2 µM; in [2] it was 42.5 µM; in the experiment with K562 (k562), 16.9 µM.

With `COc1ccc(/C=C\c2cc(OC)c(OC)c(OC)c2)cc1NC(=O)C1=CC(C)(C)N([O])C(C)(C)C1`, the IC50 in the experiment with HeLa [1] (hela) came to 8.57 µM; in the experiment with HepG2 (hepg2), 10.7 µM; in experiment [2], 6.21 µM; in the experiment on K562 (k562), 15.6 µM.

With `COc1ccc(/C=C\c2cc(OC)c(OC)c(OC)c2)cc1NC(=O)[C@H](C)NC(=O)OC1CC(C)(C)N([O])C(C)(C)C1`, the IC50 is 0.39 µM in the experiment with HeLa [1] (hela), 0.73 µM with HepG2 (hepg2), 0.96 µM in experiment [2] and 1.56 µM with K562 (k562).

With `CC[C@H](C)[C@H](NC(=O)OC1CC(C)(C)N([O])C(C)(C)C1)C(=O)Nc1cc(/C=C\c2cc(OC)c(OC)c(OC)c2)ccc1OC`, the IC50 in the experiment with HeLa [1] (hela) was found to be 2.33 µM; in the experiment on HepG2 (hepg2), 2.19 µM; in experiment [2] it was 3.07 µM; in the experiment on K562 (k562) it was 18.8 µM.

Consider `COc1ccc(/C=C\c2cc(OC)c(OC)c(OC)c2)cc1NC(=O)C1CC(C)(C)N([O])C1(C)C` (stereo not drawn), for which the IC50 with HeLa [1] (hela) was 7.6 µM; in the experiment on HepG2 (hepg2), 25 µM; in experiment [2] it was 4.93 µM; in the experiment with K562 (k562), 10.4 µM.

Take `COc1ccc(/C=C\c2cc(OC)c(OC)c(OC)c2)cc1N`: the IC50 was determined as 0.403 µM in the experiment with HeLa [1] (Homo sapiens, HeLa, 24 h); 0.028 µM in the experiment on HepG2 (Homo sapiens, HepG2, 24 h); 0.014 µM in [2] (Homo sapiens, 24 h); 0.12 µM in the experiment with K562 (Homo sapiens, K562, 24 h).

Regarding `COc1ccc(/C=C\c2cc(OC)c(OC)c(OC)c2)cc1NC(=O)[C@@H](NC(=O)OC1CC(C)(C)N([O])C(C)(C)C1)C(C)C`, the IC50 with HeLa [1] (hela) was determined as 0.15 µM; with HepG2 (hepg2) it was 1.05 µM; in experiment [2], 0.43 µM; in the experiment with K562 (k562), 12 µM.

As for `COc1cc([C@@H]2c3cc4c(cc3[C@@H](O[C@@H]3O[C@@H]5CO[C@@H](C)O[C@H]5[C@H](O)[C@H]3O)[C@H]3COC(=O)[C@H]23)OCO4)cc(OC)c1O` [ETOPOSIDE], the IC50 with HeLa [1] (Homo sapiens, HeLa, 24 h) was found to be 17.7 µM; with HepG2 (Homo sapiens, HepG2, 24 h), 104 µM; in experiment [2] (Homo sapiens, 24 h) it was 26.9 µM; with K562 (Homo sapiens, K562, 24 h) it was 2.85 µM.

(Values after ChEMBL document CHEMBL2321723, “Synthesis and mechanistic studies of novel spin-labeled combretastatin derivatives as potential antineoplastic agents” (Bioorg Med Chem, 2013).)
